Source: PubChem BioAssay (Broad Institute)
INS-1E ATP HTS – INS-1E beta cell protection from cytokine death; AID 488910; INS-1E cytokine-induced death, ATP luminescence, 48 h; normalised: neutral wells 0, positive control 100; protection from cytokine-induced ATP loss, % at 10 µM; 20,000 compounds, 0.1% hits;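 active means mean replicate protection from cytokine-induced ATP loss at least 50% and at least 75% of replicates each reaching 50%; inconclusive means meets only one of the two criteria, mean or replicate share; inactive means fails both the mean and replicate share criteria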
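Assay system – rat INS-1E insulinoma cell line · Quantity – 8000 cells per well · Buffer or medium – RPMI without phenol red, 5% FBS · Schedule – 48 h co-treatment, 10 min post-lysis read · Technique – luminescent ATP assay (CellTiter-Glo)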
A1 apoptosis 2 – compounds inhibiting A1, read as caspase activation | caspase activation, % (no concentration beside the values) | 24,000 tested, under 10 active | AID 2465 | MEF A1-2A-BIM cells, caspase-Glo luminescence, 3 h; percent of clofoctol response, DMSO zero; in the data active means caspase activation above about 5.9%; inconclusive means no clear call, values can overlap the other calls; inactive means below about 2.2%
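Material: mouse embryonic fibroblasts co-expressing A1 and BIM (A1-2A-BIM), primed for A1 dependence / Quantity: 2500 cells/well / Buffer or medium: RPMI-1640 growth medium with 10% FBS / Doses: 50 nL compound per well, pinned / Schedule: 3 h compound exposure at 37 °C / Signal: Caspase-Glo luminescence (DEVD substrate) / Measure: Caspase-3/7 activation, seen as rise in luminescence signal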
T cruzi intra – intracellular Trypanosoma cruzi inhibition; intracellular Trypanosoma cruzi in host cells, plate reader; activity score (inhibition), % at 5.01 µM; 22,000 compounds, 4.9% hits; AID 651903; in the data active means activity score above about 55%; inconclusive means no clear call, values can overlap the other calls;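 further: parasites and compound incubated about four days before reading; 0% = median of neutral control wells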
* = called active by the depositor; ? = inconclusive; nt = not tested or not shown. The full list was thinned out, with hits kept by preference.

SMILES	INS-1E ATP HTS	A1 apoptosis 2	T cruzi intra
O=C(NO)c1ccc(C(=O)N/N=C/c2ccccc2[N+](=O)[O-])cc1	18	1	-21
C[C@H](CO)N1C[C@H](C)[C@H](CN(C)Cc2ccc3c(c2)OCO3)Oc2ccc(NC(=O)Nc3cccc4ccccc34)cc2C1=O	-19	-1	61*
COC(=O)CCCCCCC(=O)N/N=C/c1cc(O)ccc1Br	33	-1	23
C[C@H](CO)N1C[C@H](C)[C@H](CN(C)Cc2ccc(Cl)c(Cl)c2)Oc2c(NC(=O)c3cnccn3)cccc2C1=O	-23	nt	43
C[C@H](CO)N1C[C@H](C)[C@@H](CN(C)Cc2ccc3c(c2)OCO3)Oc2ccc(NC(=O)C3CCCCC3)cc2CC1=O	nt	0	nt
COc1ccc(/C=N/NC(=O)CCCCCC(=O)Nc2ccccc2O)cc1	8	0	6
C[C@H]1CN([C@@H](C)CO)C(=O)Cc2cc(NC(=O)Nc3ccc(C(F)(F)F)cc3)ccc2O[C@@H]1CN(C)CC1CCCCC1	-42	0	63*
C=CCNC(=O)[C@H]1[C@@H]2C(=O)O[C@@H](c3ccccc3)[C@@H](c3ccccc3)N2[C@@H](c2ccccc2OCCO)[C@]12C(=O)Nc1ccc(C#CCNC(N)=O)cc12	nt	-1	nt
COc1ccc(Br)cc1/C=N/NC(=O)CCCCCCC(=O)Nc1ccccc1O	11	1	3
C=CCC/C=N/NC(=O)CCCCCC(=O)O	-1	0	-15
C[C@H]1CN([C@@H](C)CO)C(=O)c2cc(NC(=O)Nc3ccc(C(F)(F)F)cc3)ccc2O[C@@H]1CN(C)CC1CCCCC1	-1	1	5
C[C@@H]1CN([C@@H](C)CO)C(=O)c2cccc(NC(=O)C3CCCCC3)c2O[C@@H]1CN(C)S(=O)(=O)c1ccccc1	-2	nt	57*
C[C@@H]1CN([C@H](C)CO)C(=O)Cc2cc(NC(=O)Nc3cccc4ccccc34)ccc2O[C@@H]1CN(C)Cc1ccc2c(c1)OCO2	-34	nt	71*
COC(=O)CCCCCCC(=O)N/N=C/c1cc(O)ccc1O	31	-1	-16
O=C(NO)c1cccc(C(=O)N/N=C/c2cccs2)c1	-12	0	-5
C[C@H]1CN([C@@H](C)CO)C(=O)c2cccc(NC(=O)Nc3ccc(F)cc3)c2O[C@@H]1CN(C)Cc1ccc(C(=O)Nc2ccccc2N)cc1	4	0	67*
C[C@@H]1CN([C@H](C)CO)C(=O)Cc2cc(NC(=O)Cc3ccccc3)ccc2O[C@H]1CN(C)Cc1ccc(C(=O)Nc2ccccc2N)cc1	-20	1	30
C[C@H]1CN([C@@H](C)CO)C(=O)c2cccc(NC(=O)c3ccncc3)c2O[C@H]1CN(C)C(=O)NC1CCCCC1	1	2	71*
COC(=O)CCCCCCC(=O)N/N=C/c1cc(OC)c(O)cc1Br	2	-1	4
Cn1cc(/C=N\NC(=O)c2ccccc2O)c2ccccc21	14	nt	-22
C[C@@H]1CN([C@@H](C)CO)C(=O)c2cccc(NC(=O)Nc3ccc(C(F)(F)F)cc3)c2O[C@H]1CN(C)S(=O)(=O)c1ccc(F)cc1	-7	1	33
C[C@@H]1CN([C@H](C)CO)C(=O)c2cccc(NC(=O)NC3CCCCC3)c2O[C@H]1CN(C)Cc1ccc(Oc2ccccc2)cc1	-38	nt	61*
COc1ccc(S(=O)(=O)N(C)C[C@@H]2Oc3ncc(C#Cc4ccc(OC)c(OC)c4)cc3C(=O)N([C@H](C)CO)C[C@@H]2C)cc1	nt	-1	43
C[C@@H]1CN([C@H](C)CO)C(=O)Cc2cc(NC(=O)Nc3ccc(F)cc3)ccc2O[C@H]1CN(C)Cc1ccc(-c2ccccc2)cc1	-72	1	74*
C[C@@H]1CN([C@@H](C)CO)C(=O)c2cc(NS(=O)(=O)c3ccc(Cl)cc3)ccc2O[C@@H]1CN(C)Cc1ccc(Cl)c(Cl)c1	-15	0	58*
COc1ccc(S(=O)(=O)Nc2ccc3c(c2)C(=O)N([C@H](C)CO)C[C@H](C)[C@H](CN(C)Cc2ccc(Cl)c(Cl)c2)OCCCC[C@@H](C)O3)cc1	-8	nt	57*
